Yeast fitness data for 167 variants are collected here from the RNAGym collection of RNA variant scans (doi:10.1126/science.aae0568).

Variants at the floor of the assay were thinned out. Bounds are passed on as bounds.

Sequences and labels used below:
B1: tRNA (parent)
chain: GUUCCGUUGGCGUAAUGGUAACGCGUCUCCCUCCUAAGGAGAAGACUGCGGGUUCGAGUCCCGUACGGAACG

The variants in the data set derive from B1. In words: yeast fitness relative to wild type (ratio to wild type); higher = fitter; tRNA-Arg(CCU), competitive growth, 37 C, YPD. An outline of the steps:
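A pool of Saccharomyces cerevisiae strains, each with a tRNA-Arg(CCU) gene variant at the native genomic locus, was competed in YPD at 37°C for 24 hours across six parallel replicates. The variants had been chemically synthesised at a 3% per-site mutation rate over 69 sites, and gene amplicons before and after competition were read by 100-nucleotide paired-end sequencing. Darwinian fitness relative to wild type rested on changes in genotype frequencies. Genotypes required ≥ 100 starting reads, and estimates < 0.5 were set to 0.5.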
In the case of U2G G6A C27U A36U C60G, the yeast fitness was found to be 0.526.

For U2G C4U C11G G18C U32C C34U A45U A70U, the yeast fitness is at most 0.5.

As for U2G C4U C29G, the yeast fitness was at most 0.5.

Regarding U2G A45C C49U C55U, the yeast fitness was at most 0.5.

Turning to U3A A42C A65U C66U G67C, the yeast fitness is 0.569.

As for U3A A40U, the yeast fitness is 0.841.

For U2G C5A A57U, the yeast fitness was at most 0.5.

With U2G U47G, the yeast fitness amounted to 0.546.

Regarding U2G C11G A20G C24U C31G, the yeast fitness came out at 0.615.

As to U2G C11G A20U C24G C55A C61U, the yeast fitness is at most 0.5.

U3A A21C G25U A43C C61G C62U: the yeast fitness was at most 0.5.

In the case of U2G C24G G52C C66U, the yeast fitness was 0.807.

Turning to U3A A14C A21C G41A G44C U47C C49U G56A, the yeast fitness is at most 0.5.

Take U2G C31G G39C C60A: the yeast fitness was at most 0.5.

In the case of U2G C66U, the yeast fitness came to 0.858.

With U3A A43U C66U, the yeast fitness was 0.635.

With U2G G51C, the yeast fitness is 0.543.

On to U2G U8A G23A U26G A43G, for which the yeast fitness was 0.576.

Consider U2G U7G U26A C49U A65U, for which the yeast fitness was at most 0.5.

Regarding U2G U8C C27U C46U, the yeast fitness stood at 0.789.

In the case of U2G C34G G39C G41C G67C, the yeast fitness is at most 0.5.

Regarding U2G C29G U47C, the yeast fitness was determined as 0.557.

With U2G G51A G58C, the yeast fitness worked out at 0.562.

Consider U2G C24A C46A A70C, for which the yeast fitness was 1.01.

As for U2G G25A, the yeast fitness stood at 0.986.

For U2G C61U A70G, the yeast fitness was 0.795.

As to U3A C4A U8C C29G A37C C62U A70U, the yeast fitness is at most 0.5.

Consider U3A A21G U35A A40U U54C, for which the yeast fitness is at most 0.5.

Regarding U2G C33A C49G, the yeast fitness is at most 0.5.

As for U2G C55G, the yeast fitness is 0.532.

On to U2G C46A G56C, for which the yeast fitness was at most 0.5.

Take U3A A40C C55A C66A: the yeast fitness was at most 0.5.

Take U2G A37C G41A C49U C60G: the yeast fitness turned out to be 0.51.

U2G G44C C55G: the yeast fitness is at most 0.5.

As to U3A A14G G23C C49G, the yeast fitness came to 0.503.

On to U2G C60U, for which the yeast fitness came to 0.782.

For the variant U2G C5U A21C G48A G50C, the yeast fitness was at most 0.5.

Turning to U2G G10C, the yeast fitness came to 0.527.

With U3A C4G C62U A70C, the yeast fitness came out at 0.754.

As to U3A A15C, the yeast fitness came out at 0.659.

U2G C33U G58C A70U: the yeast fitness is 0.581.

For U2G C34G, the yeast fitness stood at 0.655.

Turning to U2G C34U, the yeast fitness was found to be 0.616.

As for U3A C4G A42G, the yeast fitness is at most 0.5.

As to U3A C4G G41A G63C C66A, the yeast fitness was determined as 0.576.

For the variant U3A A15G G48C, the yeast fitness was found to be 0.595.

Regarding U2G C4A U16C C31U A70U, the yeast fitness is at most 0.5.

For U3A C4U U7A C24U A70G, the yeast fitness was at most 0.5.

For the variant U2G U26C G56A, the yeast fitness was found to be 0.547.

As for U2G C31A G56U G67A A70C, the yeast fitness was at most 0.5.

For the variant U2G G6A G23A C29G C55A, the yeast fitness is 0.508.

Regarding U2G U19G, the yeast fitness is 1.24.

With U3A A37C C61A, the yeast fitness is at most 0.5.

In the case of U2G C11G G38C G44A, the yeast fitness is at most 0.5.

For U3A A21U G51C, the yeast fitness was at most 0.5.

Regarding U2G U3C A21C, the yeast fitness is at most 0.5.

For the variant U3A A40C C62G G68C, the yeast fitness was at most 0.5.

As for U3A A21C C33U U35A G51C G68C A70U, the yeast fitness turned out to be 0.564.

For U2G C22A G56A U59G, the yeast fitness is at most 0.5.

As for U2G C46A G68C, the yeast fitness is at most 0.5.

Turning to U3A A42G G52C A57G, the yeast fitness was at most 0.5.

On to U2G C22U C24G A69C, for which the yeast fitness worked out at 0.579.

Take U3A C4U G25C: the yeast fitness is at most 0.5.

With U2G C33G C62U A65U, the yeast fitness is at most 0.5.

With U2G C5A G10C, the yeast fitness was at most 0.5.

On to U3A A14C, for which the yeast fitness worked out at 0.567.

As to U2G C33G C61A, the yeast fitness is at most 0.5.

As for U2G A45U C66U, the yeast fitness was determined as 0.555.

In the case of U2G C5A U19A A43G, the yeast fitness is at most 0.5.

For the variant U2G G44C G58C, the yeast fitness was determined as 0.647.

As for U2G C30A C46U G52C, the yeast fitness was at most 0.5.

Take U2G G18C G23U U64A: the yeast fitness was 0.606.

As for U2G U16C, the yeast fitness is 0.969.

Regarding U2G U16A, the yeast fitness was found to be 1.15.

With U2G A20U, the yeast fitness is 0.757.

Regarding U2G C62G A69C, the yeast fitness is at most 0.5.

Take U2G U3A C5U U7C U8C A20C U35C A37U A57C: the yeast fitness is at most 0.5.

Consider U2G G18C U26A C33U C46U A57C, for which the yeast fitness was at most 0.5.

Take U3A A15G U28C C60A: the yeast fitness amounted to 0.522.

For the variant U3A A14U C60U C62U A70G, the yeast fitness stood at 0.651.

Take U2G C30G: the yeast fitness stood at 0.679.

U2G A57U: the yeast fitness amounted to 0.66.

With U2G A57G, the yeast fitness came to 0.82.

For the variant U2G U3C G10C A69C, the yeast fitness is at most 0.5.

As to U3A A15G C24A, the yeast fitness was at most 0.5.

Regarding U2G C49U, the yeast fitness was found to be 0.957.

As for U2G C27A C34G A65G, the yeast fitness was at most 0.5.

Regarding U3A A36G A42C, the yeast fitness came out at 0.647.

Consider U3A A36G A42U, for which the yeast fitness is 0.619.

Take U3A A43C: the yeast fitness came out at 0.883.

In the case of U3A A43U, the yeast fitness was 0.929.

As for U2G C46A C66U, the yeast fitness is 0.584.

On to U3A C4G, for which the yeast fitness is 0.792.

As to U3A C4A, the yeast fitness was found to be 0.681.

Consider U3A C4U, for which the yeast fitness came out at 0.874.

Regarding U3A A57G, the yeast fitness amounted to 0.776.

Turning to U3A A57U, the yeast fitness was 0.754.

Turning to U2G C24U C29G C61G, the yeast fitness stood at 0.635.

Regarding U2G U8C C22U C24G U32C A37G A69G A70G, the yeast fitness was at most 0.5.

Turning to U2G C4A A37U, the yeast fitness is at most 0.5.

With U3A A21U C60G C66U, the yeast fitness was at most 0.5.

Regarding U3A A14U C46G, the yeast fitness was at most 0.5.

Consider U3A A20U A42C C55G, for which the yeast fitness is at most 0.5.

Consider U3A A69U, for which the yeast fitness came to 0.999.

U2G G12U A43U: the yeast fitness amounted to 0.631.

On to U2G G9C A20G A42C C46G C49U C66U A69C, for which the yeast fitness is at most 0.5.

In the case of U2G C24U A69U, the yeast fitness came out at 0.681.

With U2G A21G A57C G63A, the yeast fitness is at most 0.5.

With U2G U35C A42C U47A G63C A69C, the yeast fitness was at most 0.5.

For the variant U2G C4U U16A C27G A42U U53C, the yeast fitness stood at 0.564.

On to U2G A21C C22U C31U C33U C62A, for which the yeast fitness was at most 0.5.

Turning to U2G C31G A57U C60A, the yeast fitness was at most 0.5.

For the variant U3A A14C A37C U47A, the yeast fitness was at most 0.5.

U2G A45G: the yeast fitness amounted to 0.869.

On to U2G C27U, for which the yeast fitness turned out to be 0.878.

On to U2G C27G, for which the yeast fitness is 0.546.

As for U2G C4U G56A C61A C62U A65U A69C, the yeast fitness was at most 0.5.

For U2G G6A G25A A37U A40C, the yeast fitness was at most 0.5.

As to U3A A15C U35A G52C C55A, the yeast fitness was at most 0.5.

U2G C4A C22U U28G A42U C62U A70U: the yeast fitness is at most 0.5.

Regarding U2G A40C G63A G68C, the yeast fitness was at most 0.5.

U2G G38C: the yeast fitness came out at 0.606.

U2G C11U C30U C55A A65C: the yeast fitness is at most 0.5.

For the variant U2G C24A A45G, the yeast fitness came out at 0.586.

For U2G U32C A40G, the yeast fitness was at most 0.5.

Turning to U3A A14U G41C G67C, the yeast fitness was at most 0.5.

As to U2G G56A, the yeast fitness stood at 0.896.

Turning to U2G U19A A21G C31U A65U G67C, the yeast fitness is at most 0.5.

Turning to U2G C31U U54G, the yeast fitness is at most 0.5.

U2G G25A U53A G63A: the yeast fitness came to 0.563.

Regarding U3A A14U A20C, the yeast fitness is at most 0.5.

As for U2G G52A G56A, the yeast fitness was found to be 0.81.

Turning to U3A C4A A21U, the yeast fitness is at most 0.5.

Take U2G C46G G52A: the yeast fitness is at most 0.5.

As for U3A C4A A21U G56C G58A, the yeast fitness is at most 0.5.

For the variant U2G G17A C24U A36U A37U, the yeast fitness was 0.585.

As to U3A A15C G17C, the yeast fitness is 0.507.

Take U2G C34U A36C: the yeast fitness was at most 0.5.

Turning to U2G U26G C49G, the yeast fitness worked out at 0.724.

In the case of U2G A45U G67C, the yeast fitness was at most 0.5.

With U2G U7C C29G C60A, the yeast fitness was at most 0.5.

U2G U13A C22U: the yeast fitness amounted to 0.579.

U2G G9A A69U: the yeast fitness is 0.577.

As to U3A A15U G23C C27U G52A C66U, the yeast fitness was at most 0.5.

Consider U2G C11U A40U C49A, for which the yeast fitness worked out at 0.523.

Take U2G U26C: the yeast fitness was 0.918.

In the case of U2G G10C A40G A57G, the yeast fitness is at most 0.5.

As to U2G C34U A69U, the yeast fitness was 0.543.

Turning to U3A A20G C55G C61U, the yeast fitness was at most 0.5.

Take U2G C33U A65C: the yeast fitness was at most 0.5.

For the variant U2G G18A C29G C31G G52A, the yeast fitness is at most 0.5.

Take U3A C4G G6A U26G C66U: the yeast fitness is at most 0.5.

As for U3A A37C C60A A70G, the yeast fitness was at most 0.5.

As for U2G C11G A20U C24G A42G, the yeast fitness is at most 0.5.

As to U2G U13A C60U, the yeast fitness was found to be 0.816.

In the case of U2G C30G C62G, the yeast fitness was determined as 0.591.

As to U2G A36G A69U, the yeast fitness stood at 0.56.

For the variant U2G A37C G41A C49U, the yeast fitness was at most 0.5.

Turning to U2G U54A C61U A65C G67U, the yeast fitness was 0.576.

As for U2G C11U A40G G50C, the yeast fitness is at most 0.5.

Turning to U2G C22U U32C, the yeast fitness was at most 0.5.

For the variant U2G C30U G58C G63C, the yeast fitness is 0.618.

On to U2G G25A U53A, for which the yeast fitness was at most 0.5.

Regarding U2G A21G C49U, the yeast fitness amounted to 0.708.

Take U2G G52A: the yeast fitness was 0.774.

Consider U2G U59C C66A G67A, for which the yeast fitness was at most 0.5.

On to U2G U16G C27A A36C A70C, for which the yeast fitness is at most 0.5.
